Publication PMC8923172 (Antimicrobial Agents and Chemotherapy, 2022)
Residues, ends and D or L forms follow the SMILES beside them.

Key:
[1] = Hematology of cynomolgus monkeys at the end of treatment; assay type: in vivo; conditions: median (IQR)
Outline: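 GLP 10-day study in male and female cynomolgus monkeys (n = 3-5/sex/group) dosed once daily with 0 (placebo), 5, 10 or 15 mg/kg test compound by i.v. infusion over 60 ± 5 min. Hematology, serum chemistry and coagulation were taken at end of treatment and reported as median (IQR). Dose groups were compared by Kruskal-Wallis with Dunn's multiple comparison test.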

LPS-induced ALI = conditions: single subcutaneous injection 25 mg/kg; cited from earlier work

CC[C@H](C)[C@@H]1NC(=O)[C@@H]2CSSC[C@H](NC(=O)[C@H](CCCNC(=N)N)NC(=O)[C@@H]3CSSC[C@H](NC1=O)C(=O)N[C@@H]([C@@H](C)O)C(=O)N[C@@H](CCCNC(=N)N)C(=O)NCC(=O)N[C@@H](Cc1ccccc1)C(=O)N3)C(=O)N[C@@H](CC(C)C)C(=O)N[C@H]1CSSC[C@H](NC(=O)[C@H](C(C)C)NC(=O)CNC(=O)[C@H](CCCNC(=N)N)NC(=O)[C@H](CCCNC(=N)N)NC1=O)C(=O)N[C@@H](CCCNC(=N)N)C(=O)N2 [RTD-1, Rhesus theta (θ) defensin-1] (HELM PEPTIDE1{G.F.C.R.C.L.C.R.R.G.V.C.R.C.I.C.T.R}$PEPTIDE1,PEPTIDE1,3:R3-16:R3|PEPTIDE1,PEPTIDE1,5:R3-14:R3|PEPTIDE1,PEPTIDE1,7:R3-12:R3|PEPTIDE1,PEPTIDE1,1:R1-18:R2$$$V2.0)
LUC, absolute ([1]; female, 10 mg/kg/day): 0.10 (0.01) 10^3/mm^3
Lymphocytes, absolute ([1]; female, 10 mg/kg/day): 4.46 (1.00) 10^3/mm^3
MCH ([1]; female, 10 mg/kg/day): 20.20 (1.00) pg
MCHC ([1]; female, 10 mg/kg/day): 28.80 (0.70) g/dL
MCV ([1]; female, 10 mg/kg/day): 69.70 (4.30) fL
Monocytes, absolute ([1]; female, 10 mg/kg/day): 0.66 (0.13) 10^3/mm^3
Neutrophils, absolute ([1]; female, 10 mg/kg/day): 5.08 (5.64) 10^3/mm^3
Platelets ([1]; female, 10 mg/kg/day): 497.00 (214.50) 10^3/mm^3
RBC ([1]; female, 10 mg/kg/day): 5.30 (0.94) 10^6/mm^3
RDW ([1]; female, 10 mg/kg/day): 15.10 (0.70) %
Reticulocytes, absolute ([1]; female, 10 mg/kg/day): 70.30 (33.40) 10^9/L
WBC ([1]; female, 10 mg/kg/day): 10.70 (6.80) 10^3/mm^3
Basophils, absolute ([1]; female, 15 mg/kg/day): 0.12 (0.01) 10^3/mm^3
Eosinophils, absolute ([1]; female, 15 mg/kg/day): 0.34 (0.10) 10^3/mm^3
Hematocrit ([1]; female, 15 mg/kg/day): 38.50 (6.90) %
Hemoglobin ([1]; female, 15 mg/kg/day): 10.90 (1.70) g/dL
LUC, absolute ([1]; female, 15 mg/kg/day): 0.16 (0.06) 10^3/mm^3
Lymphocytes, absolute ([1]; female, 15 mg/kg/day): 5.09 (2.32) 10^3/mm^3
MCH ([1]; female, 15 mg/kg/day): 19.90 (0.30) pg
MCHC ([1]; female, 15 mg/kg/day): 28.80 (1.10) g/dL
MCV ([1]; female, 15 mg/kg/day): 68.90 (2.00) fL
Monocytes, absolute ([1]; female, 15 mg/kg/day): 0.79 (0.15)^c 10^3/mm^3
Neutrophils, absolute ([1]; female, 15 mg/kg/day): 11.31 (5.67) 10^3/mm^3
Platelets ([1]; female, 15 mg/kg/day): 513.00 (299.00) 10^3/mm^3
RBC ([1]; female, 15 mg/kg/day): 6.04 (1.28) 10^6/mm^3
RDW ([1]; female, 15 mg/kg/day): 14.70 (1.80) %
Reticulocytes, absolute ([1]; female, 15 mg/kg/day): 83.90 (46.10) 10^9/L
WBC ([1]; female, 15 mg/kg/day): 16.10 (5.40) 10^3/mm^3
Basophils, absolute ([1]; male, 5 mg/kg/day): 0.12 (0.08) 10^3/mm^3
Eosinophils, absolute ([1]; male, 5 mg/kg/day): 0.26 (0.12) 10^3/mm^3
Hematocrit ([1]; male, 5 mg/kg/day): 43.10 (3.05) %
Hemoglobin ([1]; male, 5 mg/kg/day): 12.70 (0.85) g/dL
LUC, absolute ([1]; male, 5 mg/kg/day): 0.15 (0.07) 10^3/mm^3
Lymphocytes, absolute ([1]; male, 5 mg/kg/day): 6.85 (3.12) 10^3/mm^3
MCH ([1]; male, 5 mg/kg/day): 19.80 (0.55) pg
MCHC ([1]; male, 5 mg/kg/day): 26.40 (1.55) g/dL
MCV ([1]; male, 5 mg/kg/day): 75.10 (2.10) fL
Monocytes, absolute ([1]; male, 5 mg/kg/day): 0.74 (0.23) 10^3/mm^3
Neutrophils, absolute ([1]; male, 5 mg/kg/day): 4.65 (3.33) 10^3/mm^3
Platelets ([1]; male, 5 mg/kg/day): 358.00 (21.50) 10^3/mm^3
RBC ([1]; male, 5 mg/kg/day): 6.06 (0.42) 10^6/mm^3
RDW ([1]; male, 5 mg/kg/day): 15.40 (1.00) %
Reticulocytes, absolute ([1]; male, 5 mg/kg/day): 43.70 (23.20) 10^9/L
WBC ([1]; male, 5 mg/kg/day): 14.70 (5.95) 10^3/mm^3
Basophils, absolute ([1]; male, 10 mg/kg/day): 0.08 (0.04) 10^3/mm^3
Eosinophils, absolute ([1]; male, 10 mg/kg/day): 0.20 (0.06) 10^3/mm^3
Hematocrit ([1]; male, 10 mg/kg/day): 42.60 (5.20) %
Hemoglobin ([1]; male, 10 mg/kg/day): 11.90 (1.30) g/dL
LUC, absolute ([1]; male, 10 mg/kg/day): 0.15 (0.01) 10^3/mm^3
Lymphocytes, absolute ([1]; male, 10 mg/kg/day): 5.85 (2.85) 10^3/mm^3
MCH ([1]; male, 10 mg/kg/day): 20.30 (1.00) pg
MCHC ([1]; male, 10 mg/kg/day): 27.90 (0.35) g/dL
MCV ([1]; male, 10 mg/kg/day): 72.00 (4.00) fL
Monocytes, absolute ([1]; male, 10 mg/kg/day): 0.63 (0.18) 10^3/mm^3
Neutrophils, absolute ([1]; male, 10 mg/kg/day): 4.31 (1.38) 10^3/mm^3
Platelets ([1]; male, 10 mg/kg/day): 450.00 (114.00) 10^3/mm^3
RBC ([1]; male, 10 mg/kg/day): 6.35 (0.58) 10^6/mm^3
RDW ([1]; male, 10 mg/kg/day): 17.20 (1.35) %
Reticulocytes, absolute ([1]; male, 10 mg/kg/day): 60.00 (71.70) 10^9/L
WBC ([1]; male, 10 mg/kg/day): 11.00 (1.75) 10^3/mm^3
Basophils, absolute ([1]; male, 15 mg/kg/day): 0.11 (0.10) 10^3/mm^3
Eosinophils, absolute ([1]; male, 15 mg/kg/day): 0.39 (0.70) 10^3/mm^3
Hematocrit ([1]; male, 15 mg/kg/day): 38.40 (2.30) %
Hemoglobin ([1]; male, 15 mg/kg/day): 11.10 (0.90) g/dL
LUC, absolute ([1]; male, 15 mg/kg/day): 0.17 (0.11)^c 10^3/mm^3
Lymphocytes, absolute ([1]; male, 15 mg/kg/day): 4.78 (2.17) 10^3/mm^3
MCH ([1]; male, 15 mg/kg/day): 20.20 (0.90) pg
MCHC ([1]; male, 15 mg/kg/day): 28.90 (1.20) g/dL
MCV ([1]; male, 15 mg/kg/day): 71.20 (3.40) fL
Monocytes, absolute ([1]; male, 15 mg/kg/day): 1.10 (0.74) 10^3/mm^3
Neutrophils, absolute ([1]; male, 15 mg/kg/day): 7.62 (9.59) 10^3/mm^3
Platelets ([1]; male, 15 mg/kg/day): 634.00 (42.00)^d 10^3/mm^3
RBC ([1]; male, 15 mg/kg/day): 5.56 (0.40) 10^6/mm^3
RDW ([1]; male, 15 mg/kg/day): 14.80 (0.80) %
Reticulocytes, absolute ([1]; male, 15 mg/kg/day): 69.10 (47.50) 10^9/L
WBC ([1]; male, 15 mg/kg/day): 14.90 (12.80) 10^3/mm^3
mean AUC0-∞ (LPS-induced ALI): ~9,001 ng · h/mL
